The values below come from PubChem BioAssay.

Assay [1] is described as follows: RPL19A-GFP modulators, yeast TOR pathway, confirmation, cell-based, S. cerevisiae, flow cytometry, cherry picks, mother/daughter gates (AID 2270;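 active means GFP response below 50% of the DMSO control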). The conditions noted are these: S. cerevisiae RPL19A-GFP strain, 3 h, at 10 µM, stronger effect = lower value, 100 = same GFP as DMSO wells. For orientation: A flow cytometer gives signals particle by particle.
A short description of assay [2]: LAP4-GFP expression modulators in yeast, confirmation, cell-based, cherry picks, flow cytometry, mother/daughter gates (AID 2271;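 active means GFP response above 150% of the DMSO control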;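 further: ratio of sample to DMSO plate mean so 100% equals DMSO level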). The settings on record: S. cerevisiae LAP4-GFP strain, 3 h, at 10 µM, stronger effect = higher value, 100 means same as DMSO control. An outline of the steps:
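System: Alexa 633-stained baker's yeast GFP-fusion strain / Medium: synthetic complete (SC) yeast growth medium / Doses: compound at 10 µM, single point / Times: 3 h treatment at 30 °C with rotation / Detection: HT flow cytometry, GFP fluorescence channel / Benchmarks: DMSO-only negative wells, rapamycin 400 ng/mL positive wells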

Assay [3] can be described thus: modulators of MEP2-GFP levels in yeast, confirmation, S. cerevisiae, flow cytometry GFP, cherry picks (AID 2272;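 active means GFP response above 150% of the DMSO control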;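 further: ratio of well signal to plate DMSO mean so 100% equals DMSO level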). The conditions noted are these: S. cerevisiae MEP2-GFP strain, 3 h, at 10 µM, stronger effect = higher value.
The nature of assay [4]: AGP1-GFP expression modulators, hit retest, confirmation, cell-based, flow cytometry, S. cerevisiae, cherry picks (AID 2273).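 Further: median GFP channel fluorescence over the whole cell population gate.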 The conditions noted are these: S. cerevisiae AGP1-GFP strain, 3 h, at 10 µM.
Assay [5] is described as follows: modulators of CIT2-GFP expression in yeast, confirmation, S. cerevisiae, GFP fusion, cherry picks, mother/daughter gates (AID 2274). The conditions noted are these: S. cerevisiae CIT2-GFP strain, flow cytometry, 3 h, at 10 µM, stronger effect = higher value.
[6] abbreviates: measured here: daughter cell gate.
Where [7] appears, read: measured here: mother cell gate.
Where [8] appears, read: measured here: daughter cell gate response.
[9] abbreviates: measured here: mother cell gate response.

Structures are written as SMILES. Activity calls are given as the source filed them.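 How the source made its calls, unless noted: active means GFP response above 150% of the DMSO level; inconclusive means fewer than 70 events counted for a yeast strain; inactive means the rest.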

Take `CC(=O)Nc1ccc(NC(=O)c2oc3cc(C)c(C)cc3c2C)cc1`: the GFP response vs DMSO is 99% (inactive) in assay [1], 96.4% in assay [1] (setting [6]), 99.4% in assay [1] (setting [7]) and 102% (inactive) in assay [3]. Also, the values for the GFP response relative to DMSO in assay [2], in assay [2] (setting [8]) and in assay [2] (setting [9]) were 99.2% (inactive), 99.2% and 98.3%, respectively. Moreover, the GFP response, % of DMSO is 102% (inactive) in assay [4], 101% (inactive) in assay [5], 99.1% in assay [5] (setting [6]) and 98.5% in assay [5] (setting [7]).
For `O=C(COC(=O)c1ccc(NS(=O)(=O)c2cccs2)cc1O)Nc1nc2ccccc2s1`, the GFP response vs DMSO in assay [1] is 101% (inactive); in assay [1] (setting [6]), 100%; in assay [1] (setting [7]) it was 101%; in assay [3], 102% (inactive). Moreover, the GFP response relative to DMSO in assay [2] is 91.4% (inactive); in assay [2] (setting [8]) it was 92.5%; in assay [2] (setting [9]) it was 93.1%. In addition, the GFP response, % of DMSO is 98.5% (inactive) in assay [4], 102% (inactive) in assay [5], 98.1% in assay [5] (setting [6]) and 104% in assay [5] (setting [7]).
`Cc1cccc(NC(=O)CCCN2C(=O)c3cccc4cccc(c34)C2=O)c1`: the GFP response vs DMSO in assay [1] was 101% (inactive); in assay [1] (setting [6]) it was 96.9%; in assay [1] (setting [7]), 100%; in assay [3], 99% (inactive). The values for the GFP response relative to DMSO in assay [2], in assay [2] (setting [8]) and in assay [2] (setting [9]) were 94.4% (inactive), 95.9% and 94.1%, respectively. For the same molecule, the GFP response, % of DMSO in assay [4] is 98.8% (inactive); in assay [5], 98.8% (inactive); in assay [5] (setting [6]), 97.4%; in assay [5] (setting [7]), 99.3%.
Consider `COc1ccc(COC(=O)c2n[nH]c3ccccc23)cc1F`, for which the GFP response vs DMSO in assay [1] is 98.4% (inactive); in assay [1] (setting [6]), 96.7%; in assay [1] (setting [7]), 98.2%; in assay [3], 102% (inactive). The GFP response relative to DMSO in assay [2] was 97.4% (inactive); in assay [2] (setting [8]) it was 98.7%; in assay [2] (setting [9]) it was 99.3%. For the same molecule, the GFP response, % of DMSO in assay [4] is 95% (inactive); in assay [5] it was 106% (inactive); in assay [5] (setting [6]) it was 108%; in assay [5] (setting [7]), 104%.
Turning to `O=S(=O)(c1ccccc1)c1ncc(C(F)(F)F)cc1O`, the GFP response vs DMSO in assay [1] was 96.5% (inactive); in assay [1] (setting [6]) it was 98.4%; in assay [1] (setting [7]) it was 94.8%; in assay [3] it was 110% (inactive). Moreover, the GFP response relative to DMSO in assay [2] is 97.7% (inactive); in assay [2] (setting [8]), 97.5%; in assay [2] (setting [9]), 99.5%. For the same molecule, the GFP response, % of DMSO in assay [4] is 104% (inactive); in assay [5], 101% (inactive); in assay [5] (setting [6]), 99.3%; in assay [5] (setting [7]), 102%.
`COc1cc(NC(=O)c2ccc(C)cc2C)ccc1NC(=O)c1cc2ccccc2o1`: the GFP response vs DMSO in assay [1] was 97.1% (inactive); in assay [1] (setting [6]) it was 95.9%; in assay [1] (setting [7]), 94.4%; in assay [3] it was 106% (inactive). The GFP response relative to DMSO in assay [2] was 97.7% (inactive); in assay [2] (setting [8]), 97.5%; in assay [2] (setting [9]), 95.4%. For the same molecule, the GFP response, % of DMSO in assay [4] is 105% (inactive); in assay [5] it was 97.2% (inactive); in assay [5] (setting [6]) it was 101%; in assay [5] (setting [7]) it was 97.1%.
For the molecule `Cc1cccc(NC(=O)c2nc(S(=O)(=O)Cc3ccccc3)ncc2Cl)c1`, the GFP response vs DMSO in assay [1] is 93.1% (inactive); in assay [1] (setting [6]), 92.7%; in assay [1] (setting [7]), 91.4%; in assay [3], 108% (inactive). For the same molecule, the GFP response relative to DMSO in assay [2] is 136% (inactive); in assay [2] (setting [8]) it was 128%; in assay [2] (setting [9]) it was 137%. In addition, the GFP response, % of DMSO in assay [4] is 116% (inactive); in assay [5] it was 93.1% (inactive); in assay [5] (setting [6]), 88.7%; in assay [5] (setting [7]) it was 90.4%.
On to `O=C(c1ccccc1Br)N1CCN(c2ccccc2)CC1`, for which the GFP response vs DMSO in assay [1] is 104% (inactive); in assay [1] (setting [6]) it was 106%; in assay [1] (setting [7]), 105%; in assay [3], 109% (inactive). The GFP response relative to DMSO in assay [2] is 93.8% (inactive); in assay [2] (setting [8]) it was 92.5%; in assay [2] (setting [9]), 97.2%. The GFP response, % of DMSO in assay [4] was 94.3% (inactive); in assay [5] it was 93.9% (inactive); in assay [5] (setting [6]) it was 94.8%; in assay [5] (setting [7]), 94.4%.
Take `CCCCN(CC)S(=O)(=O)c1ccc(C(=O)Nc2nnc(-c3ccccc3Cl)o2)cc1`: the GFP response vs DMSO in assay [1] was 98.8% (inactive); in assay [1] (setting [6]), 99.1%; in assay [1] (setting [7]) it was 98.5%; in assay [3], 109% (inactive). The GFP response relative to DMSO is 97.9% (inactive) in assay [2], 99.2% in assay [2] (setting [8]) and 98.3% in assay [2] (setting [9]). For the same molecule, the GFP response, % of DMSO in assay [4] was 92.7% (inactive); in assay [5] it was 98.3% (inactive); in assay [5] (setting [6]) it was 99.1%; in assay [5] (setting [7]) it was 98.5%.
Regarding `COc1ccccc1N1C(=O)c2cccc3c(C(=O)O)ccc(c23)C1=O`, the GFP response vs DMSO in assay [1] was 98.8% (inactive); in assay [1] (setting [6]), 99.1%; in assay [1] (setting [7]), 98.7%; in assay [3], 105% (inactive). The figures for the GFP response relative to DMSO in assay [2], in assay [2] (setting [8]) and in assay [2] (setting [9]) were 101% (inactive), 101% and 98.3%, respectively. Also, the GFP response, % of DMSO is 97.4% (inactive) in assay [4], 99.7% (inactive) in assay [5], 101% in assay [5] (setting [6]) and 98.5% in assay [5] (setting [7]).
Take `C[n+]1ccc(/C=C/c2c[nH]c3ccc(F)cc23)cc1`: the GFP response vs DMSO in assay [1] is 101% (inactive); in assay [1] (setting [6]), 99.5%; in assay [1] (setting [7]) it was 102%; in assay [3], 120% (inactive). Besides, the GFP response relative to DMSO is 113% (inactive) in assay [2], 110% in assay [2] (setting [8]) and 115% in assay [2] (setting [9]). Further, the GFP response, % of DMSO in assay [4] was 104% (inactive); in assay [5] it was 110% (inactive); in assay [5] (setting [6]), 108%; in assay [5] (setting [7]), 112%.
For `O=C(N/N=C/c1ccccc1Cl)c1cccc(F)c1`, the GFP response vs DMSO is 101% (inactive) in assay [1], 98.1% in assay [1] (setting [6]), 99.8% in assay [1] (setting [7]) and 101% (inactive) in assay [3]. Moreover, the GFP response relative to DMSO is 103% (inactive) in assay [2], 101% in assay [2] (setting [8]) and 104% in assay [2] (setting [9]). Also, the GFP response, % of DMSO in assay [4] was 98.8% (inactive); in assay [5] it was 100% (inactive); in assay [5] (setting [6]), 101%; in assay [5] (setting [7]), 98.1%.
For the molecule `Cc1cc(C)c(OCC(=O)Nc2nc(-c3ccccn3)cs2)c(C)c1`, the GFP response vs DMSO was 98.6% (inactive) in assay [1], 98.3% in assay [1] (setting [6]), 98.8% in assay [1] (setting [7]) and 103% (inactive) in assay [3]. Also, the GFP response relative to DMSO in assay [2] is 121% (inactive); in assay [2] (setting [8]), 115%; in assay [2] (setting [9]), 126%. Moreover, the GFP response, % of DMSO in assay [4] was 95.8% (inactive); in assay [5], 92.2% (inactive); in assay [5] (setting [6]), 95.2%; in assay [5] (setting [7]), 88.8%.
As to `CCOC(=O)C(=Cc1ccc(F)cc1)C(=O)OCC`, the GFP response vs DMSO in assay [1] was 101% (inactive); in assay [1] (setting [6]), 101%; in assay [1] (setting [7]), 100%; in assay [3], 100% (inactive). For the same molecule, the values for the GFP response relative to DMSO in assay [2], in assay [2] (setting [8]) and in assay [2] (setting [9]) were 107% (inactive), 102% and 111%, respectively. Moreover, the GFP response, % of DMSO in assay [4] was 96.7% (inactive); in assay [5], 93.9% (inactive); in assay [5] (setting [6]) it was 94.8%; in assay [5] (setting [7]) it was 92.3%.
For the molecule `CC(=O)N(\C=C/C=C/C=C1\Sc2ccccc2C1=O)c1ccccc1`, the GFP response vs DMSO in assay [1] was 110% (inactive); in assay [1] (setting [6]), 106%; in assay [1] (setting [7]), 108%; in assay [3] it was 238% (active). Besides, the GFP response relative to DMSO was 153% (active) in assay [2], 145% in assay [2] (setting [8]) and 152% in assay [2] (setting [9]). For the same molecule, the GFP response, % of DMSO was 112% (inactive) in assay [4], 131% (inactive) in assay [5], 128% in assay [5] (setting [6]) and 131% in assay [5] (setting [7]).
With `Cc1cccn2c(N)c(-c3ccccc3)nc12`, the GFP response vs DMSO in assay [1] is 97.4% (inactive); in assay [1] (setting [6]) it was 97.3%; in assay [1] (setting [7]) it was 97.1%; in assay [3], 106% (inactive). Also, the GFP response relative to DMSO was 95.3% (inactive) in assay [2], 96.5% in assay [2] (setting [8]) and 90.6% in assay [2] (setting [9]). The GFP response, % of DMSO in assay [4] is 102% (inactive); in assay [5] it was 104% (inactive); in assay [5] (setting [6]) it was 102%; in assay [5] (setting [7]), 96.8%.
